Experimental data reported in BindingDB's records for doi:10.1016/j.bmcl.2005.10.070 (Pharmacopeia, 2005).
“And” between values parts separate entries of the source, which are not always exact repeats. Identical values can stand only once.

Target: Protein farnesyltransferase subunit beta/geranylgeranyltransferase type-1 subunit alpha (Mus musculus, UniProt Q61239+Q8K2I1)
Assay: Anchorage-independent growth of transformed NIH3T3 cells in soft agar
How it was run: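 Transformed NIH-3T3 cells grown in soft agar; colonies photographed by video camera and counted; IC50 calculated from colony counts.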

Structure (SMILES): O=C(NCCCn1ccnc1)C1CN(C2c3ccc(Cl)cc3CCc3cc(Br)cnc32)CCN1C(=O)NC1CCCCC1 (stereo unspecified) [4-(3-bromo-8-chloro-6,11-dihydro-5H-benzo[5,6]cyclohepta[1,2-b]pyridin-11-yl)-piperazine-1,2-dicarboxylicacid 1-cyclohexylamide 2-[(3-imidazol-1-yl-propyl)-amide]]
- IC50: 5 nM and 5.2 nM
